Laboratory results from ChEMBL document CHEMBL2169763, “Chiral separation, configurational identification and antihypertensive evaluation of (±)-7,8-dihydroxy-3-methyl-isochromanone-4” (Bioorg Med Chem Lett, 2012).
Active and inactive are the calls of the source. The rule behind the calls is not given here.

What was measured:
Rattus norvegicus [1] = assay: Antihypertensive activity in spontaneously hypertensive rat assessed as reduction in diastolic arterial pressure at 40 mg/kg, po at 6 hrs; format: functional, organism-based; design: dose 40 mg/kg; details: Artery
Summary of the method: (§1)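 Spontaneously hypertensive rats received a single oral dose of 40 or 80 mg/kg. Systolic, diastolic and mean arterial pressure were recorded from 0 to 24 h after dosing, with heart rate monitored in parallel. Data are given as mean ± SEM (n = 8), and significance was tested against the respective control (p < 0.05, p < 0.01).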

Rattus norvegicus [2] = assay: Antihypertensive activity in spontaneously hypertensive rat assessed as reduction in systolic arterial pressure at 40 mg/kg, po measured up to 24 hrs; format: functional, organism-based; design: dose 40 mg/kg; details: Artery; summary of the method: as §1
Rattus norvegicus [3] = assay: Antihypertensive activity in spontaneously hypertensive rat assessed as reduction in diastolic arterial pressure at 80 mg/kg, po at 6 hrs; format: functional, Artery; design: scale not given: the % may be the effect or the level left; summary of the method: as §1
Rattus norvegicus [4] = assay: Antihypertensive activity in spontaneously hypertensive rat assessed as reduction in mean arterial pressure at 80 mg/kg, po up to 24 hrs; format: functional, organism-based; design: dose 80 mg/kg; details: Artery; summary of the method: as §1
Rattus norvegicus [5] = assay: Antihypertensive activity in spontaneously hypertensive rat assessed as reduction in systolic arterial pressure at 80 mg/kg, po measured up to 24 hrs; format: functional, organism-based; design: dose 80 mg/kg; details: Artery; summary of the method: as §1
Rattus norvegicus [6] = assay: Toxicity in spontaneously hypertensive rat assessed as change in basal heart rate at 50 mg/kg, po measured up to 24 hrs; format: organism-based; design: dose 50 mg/kg, route oral; details: in vivo
Rattus norvegicus [7] = assay: Antihypertensive activity in spontaneously hypertensive rat assessed as reduction in diastolic arterial pressure at 80 mg/kg, po up to 24 hrs; format: functional, organism-based; design: dose 80 mg/kg; details: Artery; summary of the method: as §1

**Q.** C[C@H](CS)C(=O)N1CCC[C@H]1C(=O)O was tested. Which Activity (Rattus norvegicus [1]) did it give?
**A.** The Activity was “Active”.

**Q.** What about the Activity (Rattus norvegicus [2]) of the same molecule?
**A.** The Activity was “Active”.

**Q.** Which results are given for C[C@H]1OCc2c(ccc(O)c2O)C1=O?
**A.** Activity (Rattus norvegicus [3]): 30%; Activity (Rattus norvegicus [4]): Active; Activity (Rattus norvegicus [5]): Active; Activity (Rattus norvegicus [6]): Non-toxic; Activity (Rattus norvegicus [7]): Active

**Q.** For C[C@@H]1OCc2c(ccc(O)c2O)C1=O, which Activity (Rattus norvegicus [4]) is on record?
**A.** Its Activity is “Active”.

**Q.** And the Activity (Rattus norvegicus [5])?
**A.** The Activity was “Active”.

**Q.** What about the Activity (Rattus norvegicus [6]) of the same molecule?
**A.** The Activity was “Non-toxic”.

**Q.** What about the Activity (Rattus norvegicus [7]) of the same molecule?
**A.** Its Activity is “Active”.

**Q.** CC1OCc2c(ccc(O)c2O)C1=O (racemic) was tested. Which Activity (Rattus norvegicus [4]) did it give?
**A.** Its Activity is “Active”.

**Q.** What about the Activity (Rattus norvegicus [5]) of the same molecule?
**A.** Its Activity is “Active”.

**Q.** What about the Activity (Rattus norvegicus [6]) of the same molecule?
**A.** The Activity was “Non-toxic”.

**Q.** And the Activity (Rattus norvegicus [7])?
**A.** The Activity was “Active”.
